Assay results as given in ChEMBL document CHEMBL3351558, “Picomolar Inhibitors of HIV-1 Reverse Transcriptase: Design and Crystallography of Naphthyl Phenyl Ethers” (ACS Med Chem Lett, 2014).
pEC50: −log10 of the molar value. Converted amounts (≈) assume the structure as drawn.

Key:
[1] = tested on: Human immunodeficiency virus 1; experiment: Antiviral activity against wild type HIV1 harboring reverse transcriptase K103N/Y181C mutant infected in human MT2 cells assessed as protection from virus-induced cytopathicity by MTT assay; assay type: functional, organism-based; settings: for pEC50: Human immunodeficiency virus 1, MT2, read-out: EC50; for EC50: mt2
[2] = tested on: Human immunodeficiency virus 1; experiment: Antiviral activity against wild type HIV1 harboring reverse transcriptase Y181C mutant infected in human MT2 cells assessed as protection from virus-induced cytopathicity by MTT assay; assay type: functional, organism-based; settings: for pEC50: Human immunodeficiency virus 1, MT2, read-out: EC50; for EC50: mt2
[3] = Aqueous solubility of the compound at pH 6.5 after 48 hrs by shake-flask method; assay type: physicochemical
Summary of the method: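 Shake-flask method: excess solid stirred in Britton–Robinson buffer, pH 6.5, for 48 h at 25 °C. The supernatant was passed through a 0.2 μm filter and quantified by UV–vis spectrophotometry. Piroxicam served as the control.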

[4] = tested on: Human immunodeficiency virus 1; experiment: Antiviral activity against wild type HIV1 3B infected in human MT2 cells assessed as protection from virus-induced cytopathicity by MTT assay; assay type: functional, organism-based; settings: Human immunodeficiency virus 1, 3B
[5] = Cytotoxicity against human MT2 cells assessed as reduction in cell viability by MTT assay; assay type: cell-based

Structure (SMILES)	pEC50 [1]	pEC50 [2]	solubility thermodynamic at 48 h [3]	pEC50 [4]	CC50 [5]	EC50 [2]	EC50 [1]
N#C/C=C/c1cc(Cl)cc(Oc2ccc(Cl)cc2OCCn2ccc(=O)[nH]c2=O)c1	6.66	7.31					
N#C/C=C/c1cc(F)cc(Oc2ccc(F)cc2OCCn2ccc(=O)[nH]c2=O)c1	7.07	7.80	10.8 µg/mL (≈ 26.3 µM)				
N#C/C=C/c1cc(Cl)cc(Oc2ccccc2OCCn2ccc(=O)[nH]c2=O)c1	7.62	7.34	510 µg/mL (≈ 1240 µM)	9.51	18000 nM		
N#Cc1cc2c(Oc3ccccc3OCCn3ccc(=O)[nH]c3=O)cccc2[nH]1	5.26	4.42		7.25	72000 nM		
Cc1cc(Oc2ccccc2OCCn2ccc(=O)[nH]c2=O)c2cc(C#N)[nH]c2c1	6.10			8.00	1200 nM	Not Active	
N#Cc1cc2c(Oc3ccccc3OCCn3ccc(=O)[nH]c3=O)cc(Cl)cc2[nH]1	5.57	4.57		6.47	81000 nM		
N#Cc1cc2c(Oc3ccccc3OCCn3ccc(=O)[nH]c3=O)cccc2o1	6.38			7.74	> 100000 nM	Not Active	
N#Cc1cc2c(Oc3ccccc3OCCn3ccc(=O)[nH]c3=O)cc(Cl)cc2o1	6.59	5.72		7.72	> 100000 nM		
N#Cc1cc2c(Oc3ccc(F)cc3OCCn3ccc(=O)[nH]c3=O)cccc2o1	5.40	5.46		7.40	> 100000 nM		
N#Cc1cc2c(Oc3ccc(Cl)cc3OCCn3ccc(=O)[nH]c3=O)cccc2o1				8.15	7000 nM	Not Active	Not Active
N#Cc1cc2c(Oc3ccccc3OCCn3ccc(=O)[nH]c3=O)cccn2c1	7.96	6.51		9.42	> 100000 nM		
N#Cc1cc2c(Oc3ccccc3OCCn3ccc(=O)[nH]c3=O)cc(Cl)cn2c1	7.66	6.66		8.43	39000 nM		
N#Cc1cc2c(Oc3ccccc3OCCn3ccc(=O)[nH]c3=O)cc(F)cn2c1	7.17	6.77		9.15	40000 nM		
N#Cc1cc2c(Oc3ccc(F)cc3OCCn3ccc(=O)[nH]c3=O)cccn2c1	6.66	6.22		8.57	100000 nM		
N#Cc1cc2c(Oc3ccc(F)cc3OCCn3ccc(=O)[nH]c3=O)cc(F)cn2c1	8.00	6.60	43.8 µg/mL (≈ 103 µM)	9.40	50000 nM		
N#Cc1cc2c(Oc3ccc(F)cc3OCCn3ccc(=O)[nH]c3=O)cc(Cl)cn2c1	6.96	6.80		8.60	15000 nM		

Structure (SMILES)	pEC50 [1]	pEC50 [2]	solubility thermodynamic at 48 h [3]	pEC50 [4]	CC50 [5]	EC50 [2]	EC50 [1]
O=c1ccn(CCOc2ccccc2Oc2cccc3ccccc23)c(=O)[nH]1	5.30	5.24		7.22	80000 nM		
Cc1ccc2c(Oc3ccccc3OCCn3ccc(=O)[nH]c3=O)cccc2c1	4.82	4.92		6.60	40000 nM		
O=c1ccn(CCOc2ccccc2Oc2cccc3cc(Cl)ccc23)c(=O)[nH]1	6.15	6.00		7.85	> 100000 nM		
O=c1ccn(CCOc2ccccc2Oc2cc(Cl)cc3cc(Cl)ccc23)c(=O)[nH]1	6.28	6.37		7.42	45000 nM		
N#Cc1ccc2c(Oc3ccccc3OCCn3ccc(=O)[nH]c3=O)cccc2c1	7.82	7.72	4.3 µg/mL (≈ 10.8 µM)	9.28	> 100000 nM		
N#Cc1ccc2c(Oc3ccccc3OCCn3ccc(=O)[nH]c3=O)cc(Cl)cc2c1	8.12	7.89		8.66	24000 nM		
N#Cc1ccc2c(Oc3ccc(F)cc3OCCn3ccc(=O)[nH]c3=O)cc(Cl)cc2c1	7.34	8.28		8.35	16000 nM		
N#Cc1ccc2c(Oc3ccc(Cl)cc3OCCn3ccc(=O)[nH]c3=O)cc(Cl)cc2c1	6.60	7.31		7.96	20000 nM		
N#Cc1ccc2c(Oc3ccc(F)cc3OCCn3ccc(=O)[nH]c3=O)cccc2c1	7.32	8.00		9.31	> 100000 nM		
N#Cc1ccc2c(Oc3ccc(Cl)cc3OCCn3ccc(=O)[nH]c3=O)cccc2c1	6.82	7.32		8.82	> 100000 nM		
N#Cc1ccc2c(Oc3ccccc3OCCn3ccc(=O)[nH]c3=O)cc(F)cc2c1	8.22	8.10		8.96	> 100000 nM		
N#Cc1ccc2c(Oc3ccc(F)cc3OCCn3ccc(=O)[nH]c3=O)cc(F)cc2c1	7.68	8.25		8.72	> 100000 nM		
N#Cc1ccc2c(Oc3ccc(Cl)cc3OCCn3ccc(=O)[nH]c3=O)cc(F)cc2c1	6.82	7.49		8.30	18000 nM		
Cc1ccnc2c1NC(=O)c1cccnc1N2C1CC1 [NEVIRAPINE]					> 100000 nM	Not Active	Not Active
CN1C(C(=O)Nc2ccccn2)=C(O)c2ccccc2S1(=O)=O [PIROXICAM]			5 µg/mL (≈ 15.1 µM)				
